SF1 activator: SF-1 (human) activation; Q13285; CHO-K1 Gal4-SF-1 LBD luciferase reporter; % increase over DMSO SF-1-specific signal; activation, % at 10 µM; 1.9% of 65,000 active; AID 522;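 active = activation above the mean activation of all tested compounds plus 3 SD, cut at about 50% in these data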
Target sequence (Q13285 whole entry, looked up, the tested form may be a part): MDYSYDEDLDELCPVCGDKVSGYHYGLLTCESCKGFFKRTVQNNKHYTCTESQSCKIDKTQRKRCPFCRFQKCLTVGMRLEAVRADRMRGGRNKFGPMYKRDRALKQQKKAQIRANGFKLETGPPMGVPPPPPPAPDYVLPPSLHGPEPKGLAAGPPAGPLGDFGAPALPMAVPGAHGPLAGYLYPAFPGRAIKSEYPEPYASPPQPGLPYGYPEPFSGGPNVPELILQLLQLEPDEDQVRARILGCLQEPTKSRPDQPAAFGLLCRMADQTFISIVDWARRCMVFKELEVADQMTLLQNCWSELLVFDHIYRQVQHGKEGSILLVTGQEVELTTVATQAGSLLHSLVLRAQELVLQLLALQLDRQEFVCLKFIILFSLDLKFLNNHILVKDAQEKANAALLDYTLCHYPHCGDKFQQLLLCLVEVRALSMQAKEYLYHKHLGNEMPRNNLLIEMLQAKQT
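Test system: CHO-K1 cells co-transfected with Gal4 DBD–human SF-1 LBD, 5xGal4 luciferase reporter. Quantity: 4,000 cells per well. Compound: 10 µM only. Incubation: compound added 1 h post-seeding, 20 h exposure at 37 °C, 5% CO2. Detection: SteadyLite luciferase luminescence. Replication: one test per compound.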
MMP13 inh: blocks human MMP13 activity; P45452; 0.07% of 65,000 active; inhibition, % at 4 µM; AID 570; MMP-13 fTHP FRET cleavage, Mca fluorescence;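 active = inhibition above the mean of compound-free control plate wells plus 3 SD, cut at about 14% in these data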;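 note: 0% = DMSO wells and 100% = wells with reference MMP-13 inhibitor after basal subtraction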
MT1-MMP txn act: MT1-MMP promoter transcription activation; HT1080 MT1-MMP promoter luciferase reporter, luminescence, overnight; active compounds read high; activation factor at 10 µM; 0.16% of 86,000 active;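 active = activation factor of at least 2 for MT1-MMP transcription at 10 µM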
RORA act: RORA (human) activation; P35398; CHO-K1 Gal4-RORA LBD luciferase reporter, luminescence; percent increase over mock-subtracted basal signal; activation, % at 10 µM; 1.5% of 65,000 active; AID 560;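 active = activation above the mean of all tested compounds plus 3 SD, cut at about 49% in these data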;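 note: 0% = DMSO-treated RORA cells and 100% = added signal equal to DMSO minus mock-transfected cells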
TNAP act mid DEA: activates human TNAP at intermediate phosphate acceptor concentration; purified TNAP, CDP-star luminescence, 100 mM DEA, 30 min; active compounds read high; scale: 0 levamisole-inhibited, 1 vehicle-only enzyme; 64,000 tested, under 10 active; activation factor at 20 µM;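 active = activation factor of at least 2 at 20 µM, relative to controls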
Starred values were filed as active, the others as inactive; / = no result shown. Shown are actives, neighbours in structure and some others; about 2.1% of the full set was active somewhere.

SMILES	SF1 activator	MMP13 inh	MT1-MMP txn act	RORA act	TNAP act mid DEA
O=c1c2c3c(sc2nc2n1CCCS2)CCCC3	70.9*	-2.7	1.7	39.4	1
Cc1cccn2cc(-c3ccc(F)cc3)nc12	30.4	-23.0	0.6	30.1	1
CC(=O)Nc1nc(-c2ccccc2)ns1	/	/	1.6	/	/
Cc1ccccc1OCc1nc2c3cnn(C)c3ncn2n1	37.3	4.5	1.7	49.8*	0.7
CC1CCN(S(=O)(=O)c2ccc(NC(=O)Cc3cccs3)cc2)CC1	/	/	1.3	/	/
Cn1c(=O)c2c(nc(CN3CCN(C(=O)c4ccco4)CC3)n2CCCc2ccccc2)n(C)c1=O	-4.1	16.6*	1.1	-12.1	0.9
CCN(Cc1ccccc1)C(=O)CCCOc1ccccc1	31.5	-2.0	1.5	58.0*	1
COc1cc(NC(=O)c2cc3c(C)nc4ccccc4c3o2)cc(OC)c1OC	5.0	6.7	1.2	-11.2	0.9
COCCn1c(C)cc(C(=O)COC(=O)c2cc3c(s2)CCC3)c1C	1.8	-4.3	1.5	-15.6	0.9
Cc1c(C(=O)Nc2ccncc2)oc2ccccc12	16.2	0.2	1.2	6.4	0.9
CN(C)C(=O)[C@H]1C[C@@H]1[C@H](NC(=O)CNC(=O)[C@@H]1CCCN1C(=O)[C@H]1C[C@@H]1[C@H](NC(=O)OCc1ccccc1)c1ccccc1)c1ccccc1	/	/	1.2	/	/
Cc1cccc(N2CCN(C(=O)c3ccc(Cl)c(S(=O)(=O)NCc4ccco4)c3)CC2)c1C	53.1*	1.4	0.9	50.7*	1
Fc1cccc2sc(N3CCCCC3)nc12	73.2*	4.9	1.4	32.7	0.9
COc1cccc(CC(NC(C)=O)C(=O)NC2CCN(c3c4c(nc5ncnn35)CCC4)CC2)c1 (configuration not stated)	71.8*	0.2	1.3	21.3	0.9
CCOC(=O)C1CCCN(c2ncnc3c2cnn3-c2ccc(Cl)cc2)C1 (configuration not stated)	16.1	-2.0	0.7	14.2	0.9
COCCNC(=O)c1cc2c(=O)n(C)c3ccccc3c2n1C	-11.2	-18.8	1.1	-1.5	0.9
COc1ccc(-c2cc(-c3cc(OC)ccc3O)[nH]n2)cc1	/	/	1.9	/	/
C(=N\n1cnc2ccccc21)/c1cccnc1	/	/	1.3	/	/
Cc1ccccc1OC(=O)C1C(c2ccccc2)C(C(=O)O)C1c1ccccc1 (configuration not stated)	/	/	1.1	/	/
CCNc1nc(N)c(C(=O)c2ccc(Cl)s2)s1	31.4	-2.6	1.7	49.8*	0.8
Cc1c(C(=O)Nc2ccccn2)oc2ccccc12	68.7*	3.5	1	40.0	0.8
COC(=O)c1sc(NC(=O)c2oc3ccccc3c2C)nc1C	58.3*	-14.0	2.3*	61.0*	1
Cc1ccc2nc(Cc3ccc(N)cc3)oc2c1	67.8*	-1.7	1.6	38.9	1
c1ccc(-c2noc(C34CC5CC(CC(C5)C3)C4)n2)nc1	85.6*	-4.1	1.4	42.1	0.9
COc1ccc(Oc2cc(C(F)(F)F)cnc2C(N)=O)cc1	/	/	1.2	/	/
SMILES	SF1 activator	MMP13 inh	MT1-MMP txn act	RORA act	TNAP act mid DEA
CCCc1nnc(NC(=O)c2cccc(OC)c2)s1	37.1	9.6	1	57.2*	0.9
c1ccc(OCc2nc(-c3ccccc3)no2)cc1	55.5*	1.2	1.6	39.9	0.9
c1ccc(-c2noc(C34CC5CC(CC(C5)C3)C4)n2)cc1	/	/	1.2	/	/
Cn1nccc1C(=O)OCC(=O)Nc1nc(-c2ccccc2)cs1	49.6*	0.3	1.5	45.7	1
COC(=O)[C@@]1(Cc2ccc(OC)cc2)[C@H]2c3cc(C(=O)N4CCCC4)n(Cc4nc5ccccc5[nH]4)c3C[C@H]2CN1C(=O)c1ccccc1	/	/	1.2	/	/
CCCCOC(=O)C(C)Oc1ccc(=O)n(-c2ccccc2)n1 (configuration not stated)	3.5	-20.4	1.3	57.3*	1
O=C(OCc1cc(=O)n2cc(Br)ccc2n1)C1COc2ccccc2O1 (configuration not stated)	-5.3	-5.1	1.1	-5.8	0.9
Cn1c(SCc2ccccc2)nnc1-c1ccc2c(c1)OCO2	36.3	4.1	1.4	54.9*	1
CCn1c(O)c(/C=N/N=C/c2ccccc2)c2ccc(C3=NNC(=O)CC3)cc21	/	/	1.3	/	/
Cc1ccccc1C(=O)c1cccn1CC(=O)NCc1ccc2c(c1)OCO2	/	/	1.5	/	/
O=C(c1ccc(S(=O)(=O)Nc2ccc(F)cc2)cc1)N1CCN(C(=O)c2ccco2)CC1	/	/	1.1	/	/
Clc1ccccc1OCc1nc(-c2ccncc2)no1	91.5*	3.8	1.5	54.5*	0.9
COC(=O)c1ccc(NC(=O)c2cc3sccc3n2C)cc1	/	/	1.2	/	/
CCC/C=C(\CCC)C(NC(=O)c1cccs1)c1ccc(C(=O)OC)cc1 (configuration not stated)	/	/	1.2	/	/
COc1ccc(Nc2cc(C)nc3ccccc23)cc1	-3.0	6.2	1.1	-1.9	0.7
COc1ccccc1NC(=O)CN1C(=O)NC(CC(C)C)C1=O (configuration not stated)	-0.2	-0.5	1.2	1.1	1
O=C(NCc1ccc(F)cc1)c1cc2n(n1)C(C(F)(F)F)CC(C1CC1)N2 (configuration not stated)	47.8	3.7	1	63.9*	1
Cn1c(=O)c2c(nc(CN3CCN(C(=O)c4ccco4)CC3)n2CCc2ccccc2)n(C)c1=O	2.6	6.7	1.2	-4.3	1
COC(=O)[C@@H]1C[C@H]2CC[C@H](O)C[C@H]2N1Cc1ccc(N2CCOCC2)cc1	/	/	1	/	/
Cc1nc2ccc(Cl)cc2nc(C)/c1=N\O	52.5*	6.0	1.4	34.6	0.9
CN(C)c1nc(N)nc(-c2nc3ccccc3s2)n1	54.4*	1.2	1.8	11.1	0.9
CCCCNC(=O)C(c1ccc(OCC(=O)OC)c(C(=O)OC)c1)N(CCOC)C(=O)CCCCCN1C(=O)NC(c2ccc(-c3ccccc3)cc2)C(C(=O)OCc2ccccc2)=C1C (configuration not stated)	/	/	1.1	/	/
COC(=O)Cn1c(C(=O)N2CCCC2)cc2c1C[C@H]1CN(C(=O)c3ccccc3)[C@@](Cc3ccccc3)(C(=O)OC)[C@@H]21	/	/	1.1	/	/
Cc1nc2cc(NC(=O)N3c4ccccc4CC3C)ccc2n1C (configuration not stated)	-3.9	-10.9	0.5	12.7	0.9
CCc1cc2c(=O)c(-c3cscn3)coc2cc1OC	38.6	-2.2	1.5	51.5*	0.9
CC1(C)CC(=O)C=C(NCCN2CCN(C(=O)Nc3ccc(Cl)c(Cl)c3)CC2)C1	-15.3	-10.2	1.2	14.3	0.9
Cc1nc2nc(-c3cccs3)cn2nc1C	22.9	-29.3	1.4	53.2*	1
CC1CC1C(=O)OCc1cc(=O)n2cc(Br)ccc2n1 (configuration not stated)	54.9*	1.0	1.3	32.4	1
